Screening data as filed in PubChem.
Pyk2 oligo antag: blocks oligomerization of human Pyk2 in cells. Q293 cells, Pyk2 FERM NanoBiT luminescence; hits give low values. 99,000 compounds, 0.83% hits. z-score (the deposit names both 25 µM and 10 µM);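 active = Z-score of -3 or lower, scaled per plate to the spread of control and sample wells; inactive = z-score above -3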;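 note: negative z-score means lost luminescence so less FERM oligomerization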
Target sequence (Q14289 whole entry, looked up): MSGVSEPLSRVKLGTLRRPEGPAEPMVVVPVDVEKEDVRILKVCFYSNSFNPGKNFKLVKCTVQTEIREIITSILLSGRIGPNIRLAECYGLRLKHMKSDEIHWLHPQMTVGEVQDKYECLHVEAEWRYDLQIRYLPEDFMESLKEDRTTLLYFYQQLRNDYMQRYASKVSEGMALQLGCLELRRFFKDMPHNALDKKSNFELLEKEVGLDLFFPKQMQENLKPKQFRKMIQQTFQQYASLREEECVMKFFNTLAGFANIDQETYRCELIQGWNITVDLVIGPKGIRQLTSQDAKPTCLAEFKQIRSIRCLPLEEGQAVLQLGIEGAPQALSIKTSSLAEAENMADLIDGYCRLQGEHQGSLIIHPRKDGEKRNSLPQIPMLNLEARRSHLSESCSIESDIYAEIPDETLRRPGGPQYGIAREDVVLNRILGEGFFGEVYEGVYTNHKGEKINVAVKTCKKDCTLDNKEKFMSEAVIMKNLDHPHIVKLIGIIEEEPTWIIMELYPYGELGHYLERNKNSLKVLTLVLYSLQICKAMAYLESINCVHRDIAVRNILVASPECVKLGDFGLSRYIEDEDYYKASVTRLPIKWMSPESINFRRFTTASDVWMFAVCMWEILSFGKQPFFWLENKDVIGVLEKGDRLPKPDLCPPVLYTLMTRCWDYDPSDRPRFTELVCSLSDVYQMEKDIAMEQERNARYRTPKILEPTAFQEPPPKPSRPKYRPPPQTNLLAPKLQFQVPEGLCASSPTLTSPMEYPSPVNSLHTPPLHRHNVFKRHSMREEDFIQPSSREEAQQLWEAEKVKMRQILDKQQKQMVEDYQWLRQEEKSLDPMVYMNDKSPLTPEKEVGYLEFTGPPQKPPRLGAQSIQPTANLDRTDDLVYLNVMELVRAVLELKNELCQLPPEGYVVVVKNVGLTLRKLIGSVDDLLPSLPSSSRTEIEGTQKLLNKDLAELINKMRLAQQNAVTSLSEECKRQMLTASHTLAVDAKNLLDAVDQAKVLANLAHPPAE
PostGolgi yeast: growth inhibition of a yeast mutant, post-Golgi transport screen; post-Golgi transport phenotypic cell assay; inhibition, % at 10 µM; 98,000 compounds, 0.9% hits; AID 739;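 note: yeast cells grown in 1536-well plates; yeast grown about 18 h at 30C before absorbance read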
Ecoli WT expand: blocks growth of wild type E. coli BW25113; OD600 absorbance; growth inhibition, % at 100 µM; 98,000 compounds, 0.15% hits; AID 710;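 active = growth inhibition above about 50% at one test dose, limit read from the data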;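 note: growth measured after 20 h incubation at 37 °C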
Candida biofilm: kills Candida albicans biofilms. inhibition, % at 6 µM. C. albicans biofilm + clotrimazole, Alamar Blue. 85,000 compounds, 0.14% hits;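 active = inhibition above 20%; inactive = inhibition below 20%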;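 note: preformed 24 hr biofilms exposed to compound for 48 hr; 0% = biofilm without compound and 100% = blank killed by clotrimazole plus chlorhexidine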
PostGolgi ctrl: growth of the yeast control strain, post-Golgi counter-screen. efflux-deficient yeast background strain, growth absorbance A615, 16 h. inhibition, % at 10 µM. 98,000 compounds, 5% hits. AID 738
tolC growth inh: growth inhibitors of E. coli BW25113 tolC mutant; OD615; growth inhibition, % at 10 µM (by protocol); 65,000 compounds, 2.2% hits; AID 573;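 active = growth inhibition at or above a cutoff equal to the mean over every tested compound plus 3 SD, cut at about 60% in these data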;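 note: growth measured after 20 h incubation at 37 °C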
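Test system: E. coli BW25113 ΔtolC::kan bacteria; incubation: 37 °C, 20 h exposure; medium: LB broth supplemented with 50 µg/mL kanamycin; read-out basis: percent growth inhibition; signal: A615 absorbance measurement; compound: 10 µM final, single dose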
The depositor's hits bear a star; nt = no result given. Rows were chosen to be rich in hits. Some 6.5% of all compounds tested hit in one or more screens of this group. Cut-off read from the data, not from the text of the source, unless noted: active = inhibition above about 30%; inactive = the rest.

SMILES	Pyk2 oligo antag	PostGolgi yeast	Ecoli WT expand	Candida biofilm	PostGolgi ctrl	tolC growth inh
C/C=C/c1ccc(OCCCn2cncn2)c(OC)c1	-0.12	0	1	2	3	1
COc1ccc(C(=O)c2c(C(F)(F)F)oc3c2C(=O)c2ccccc2C3=O)cc1OC	-2.4	37*	-7	-5	27	nt
O=C(CSc1nc(C2CC2)nc2ccccc12)N1CCc2ccccc2C1	nt	-6	-20	nt	68*	nt
COc1ccc(CNC(=O)c2ccc3c(c2)N(C)C(=O)CS3=O)cc1 (stereo not drawn)	nt	3	1	3	4	-6
COC(=O)[C@@H](N)CS	nt	nt	nt	11	nt	nt
O=[N+]([O-])c1ccc(CSc2nc3ccccc3o2)cc1	0.36	1	3	nt	7	nt
Fc1ccccc1COc1ccc(Br)cc1CNCc1ccncc1	-1.1	99*	8	nt	97*	nt
CC1CCC(C(C)C)C(OCC(O)CN2CCOCC2)C1 (stereo not drawn)	-0.44	9	-7	7	11	nt
CCOC(=O)CSc1nnc(CNc2ccc(Cl)cc2)n1-c1ccccc1	-0.48	60*	4	7	50*	2
O=C(NCC(c1cccnc1)N1CCN(c2ccccc2F)CC1)OCc1ccccc1 (stereo not drawn)	-3.1*	13	1	4	22	10
Cc1ccc(Cn2ccc(NC(=O)c3cc4nc5c(c(C(F)(F)F)n4n3)CCc3ccccc3-5)n2)cc1	nt	11	-5	nt	9	nt
Brc1ccc(OCc2nc(-c3ccccn3)n[nH]2)cc1	0.4	0	6	0	5	nt
CN(C)S(=O)(=O)c1ccc(C(=O)OCC(=O)c2ccc(OC(F)F)cc2OC(F)F)cc1	0.23	-3	-13	8	6	7
CC1CN(CCCCOc2ccc(C(C)C)cc2)CC(C)O1 (stereo not drawn)	-0.66	97*	3	5	53*	nt
CCCCC(=O)Nc1nc2ccc3nc(C)sc3c2s1	nt	1	-4	14	45*	7
COc1ccc(CCNC(=O)COc2ccc(S(=O)(=O)NC3CCCCC3)cc2Cl)cc1	0.17	0	-6	nt	11	nt
Cc1cc(C)c2c(n1)sc1c(=O)n(Cc3ccccc3Cl)nnc12	0.18	4	-10	-9	40*	nt
COC(=O)CSc1ccccc1C(=O)OC	0.16	7	2	9	15	-20
CCc1cc(-c2[nH]ncc2-c2ccc3c(c2)OCO3)c(O)cc1O	-2.1	nt	nt	9	nt	100*
O=S(=O)(c1ccc2c(c1)OCCO2)N1CCC(c2nc3ccccc3s2)CC1	-3.1*	-3	-13	4	3	1
CCCCC(=O)c1ccc(O)cc1O	0.21	nt	nt	5	nt	nt
CC(=O)c1c(O)cc(C)n(Nc2nc(C)cc(C)n2)c1=O	-0.98	1	1	10	-3	73*
C=CCn1c(-c2cccnc2Cl)nc2cc(Cl)c(Cl)cc21	-3.3*	-3	-2	nt	36*	nt
CCOC(=O)COc1ccc2c(c1)C(=O)CC(C)(c1cccnc1)O2 (stereo not drawn)	0.64	4	2	nt	42*	0
O=C(C1CCCN1C(=O)c1cccs1)N1CCc2ccccc21 (stereo not drawn)	-0.27	9	5	4	11	-6
SMILES	Pyk2 oligo antag	PostGolgi yeast	Ecoli WT expand	Candida biofilm	PostGolgi ctrl	tolC growth inh
Cc1ccc(Sc2c(C=O)c3ccccc3n2C)cc1	-1.8	7	1	nt	45*	nt
CCc1ccccc1NC(=O)Cn1nnc(-c2cccnc2)n1	0.78	12	-8	7	-15	-1
N#C/C(=C/c1ccc(N2CCCCCC2)o1)c1ccc(F)cc1	0.41	30*	-15	7	5	35
O=c1cc(-c2c(F)c(F)c(F)c(F)c2F)oc2c(F)c(F)c(F)c(F)c12	nt	54*	-1	5	64*	2
O=C(NC1CCN(C(=O)N2c3ccccc3Sc3ccccc32)CC1)c1ccccc1Cl	-1.8	9	-17	nt	43*	nt
Cc1ccc(S(=O)(=O)NC2=C(N3CCN(Cc4ccccc4)CC3)C(=O)c3ccccc3C2=O)cc1	nt	0	-13	7	46*	nt
